Here are results for four compounds from ChEMBL document CHEMBL5357047, “The development of thymol-isatin hybrids as broad-spectrum antibacterial agents with potent anti-MRSA activity” (RSC Med Chem, 2024).

Common to all, as to assay type: functional
Details in all cases: read-out: IZ

Assay [1] deals with Escherichia coli. In words: Antibacterial activity against Escherichia coli MTCC 119 assessed as inhibition of bacterial growth at 50 uM measured after 48 hrs by agar well diffusion method.
The test system of assay [2] is Escherichia coli. Description: Antibacterial activity against clinically isolated Escherichia coli RBRJ005 assessed as inhibition of bacterial growth at 50 uM measured after 48 hrs by agar well diffusion method. In general terms: Agar diffusion results depend on both activity and mobility in agar.
The subject of assay [3] is Klebsiella pneumoniae. Description: Antibacterial activity against Klebsiella pneumoniae MTCC 109 assessed as inhibition of bacterial growth at 50 uM measured after 48 hrs by agar well diffusion method.
For assay [4], the system named is Staphylococcus aureus. In words: Antibacterial activity against clinically isolated Staphylococcus aureus RBRJ010 assessed as inhibition of bacterial growth at 50 uM measured after 48 hrs by agar well diffusion method.
Assay [5] has as its system Staphylococcus aureus. In words: Antibacterial activity against Methicillin-resistant Staphylococcus aureus ATCC 33591 assessed as inhibition of bacterial growth at 50 uM measured after 48 hrs by agar well diffusion method. The method in brief: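 Agar well diffusion on Mueller Hinton agar seeded with bacteria at 0.5 McFarland. […] Incubated 48 h at 37 °C aerobically; zone of inhibition diameter (mm) measured. Triplicate.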

The subject of assay [6] is Acinetobacter baumannii. In words: Antibacterial activity against clinically isolated Acinetobacter baumannii RBRJ027 assessed as inhibition of bacterial growth at 50 uM measured after 48 hrs by agar well diffusion method.
In assay [7] the test system is Enterococcus faecalis. Description: Antibacterial activity against clinically isolated Enterococcus faecalis RBRJ015 assessed as inhibition of bacterial growth at 50 uM measured after 48 hrs by agar well diffusion method.
Assay [8] deals with Staphylococcus aureus. Description: Antibacterial activity against clinically isolated Methicillin-resistant Staphylococcus aureus assessed as inhibition of bacterial growth at 50 uM measured after 48 hrs by agar well diffusion method.
Assay [9] concerns Klebsiella pneumoniae. In words: Antibacterial activity against clinically isolated Klebsiella pneumoniae RBRJ024 assessed as inhibition of bacterial growth at 50 uM measured after 48 hrs by agar well diffusion method.
Assay [10] deals with Escherichia coli. In words: Antibacterial activity against clinically isolated Escherichia coli RBRJ013 assessed as inhibition of bacterial growth at 50 uM measured after 48 hrs by agar well diffusion method.
Assay [11] concerns Enterococcus faecalis. In words: Antibacterial activity against Enterococcus faecalis MTCC 439 assessed as inhibition of bacterial growth at 50 uM measured after 48 hrs by agar well diffusion method.
Assay [12] deals with Staphylococcus aureus. In words: Antibacterial activity against Staphylococcus aureus MTCC 740 assessed as inhibition of bacterial growth at 50 uM measured after 48 hrs by agar well diffusion method.
The subject of assay [13] is Klebsiella pneumoniae. Description: Antibacterial activity against clinically isolated Klebsiella pneumoniae RBRJ019 assessed as inhibition of bacterial growth at 50 uM measured after 48 hrs by agar well diffusion method.
Assay [14] has as its system Enterobacter cloacae. Description: Antibacterial activity against clinically isolated Enterobacter cloacae RBRJ017 assessed as inhibition of bacterial growth at 50 uM measured after 48 hrs by agar well diffusion method.
Assay [15] concerns Staphylococcus epidermidis. In words: Antibacterial activity against Staphylococcus epidermidis MTCC 435 assessed as inhibition of bacterial growth at 50 uM measured after 48 hrs by agar well diffusion method.
Assay [16] concerns Pseudomonas aeruginosa. Description: Antibacterial activity against Pseudomonas aeruginosa MTCC 424 assessed as inhibition of bacterial growth at 50 uM measured after 48 hrs by agar well diffusion method.

With `Cc1ccc(C(C)C)c(OCc2cn(CCCCN3C(=O)C(=O)c4cc(I)ccc43)nn2)c1`, the zone of inhibition at 50 µM is 10.2 mm in [1]; 10.4 mm in assay [2]; 12.2 mm in assay [3]; 11.9 mm in assay [4]; 14 mm in assay [5]; 10.1 mm in assay [6]. Besides, the zone of inhibition at 50 µM in assay [7] is 11.2 mm; in [8], 13.5 mm; in [9], 10.1 mm; in [10], 10.9 mm; in assay [11], 10.1 mm; in assay [12] it was 16.9 mm. Moreover, the zone of inhibition at 50 µM came to 10.7 mm in [13], 10.2 mm in assay [14], 13.5 mm in assay [15] and 10.6 mm in [16].
As to `Cc1ccc(C(C)C)c(OCc2cn(CCN3C(=O)C(=O)c4cc(Br)ccc43)nn2)c1`, the zone of inhibition at 50 µM was 12.5 mm in [1]; 12.5 mm in assay [2]; 13.2 mm in assay [3]; 16.4 mm in assay [4]; 13.3 mm in [5]; 12.5 mm in assay [6]. Besides, the zone of inhibition at 50 µM amounted to 12.4 mm in [7]; 14.2 mm in assay [8]; 12.3 mm in assay [9]; 13.2 mm in assay [10]; 13.6 mm in assay [11]; 16.2 mm in assay [12]. The zone of inhibition at 50 µM in assay [13] is 11.2 mm; in [14], 13.3 mm; in assay [15], 15.3 mm; in assay [16] it was 14 mm.
With `Cc1ccc(C(C)C)c(OCc2cn(CCN3C(=O)C(=O)c4cc(Cl)ccc43)nn2)c1`, the zone of inhibition at 50 µM in assay [1] came out at 13.6 mm; in [2], 13.2 mm; in [3] it was 15.1 mm; in [4], 19.6 mm; in assay [5] it was 14.6 mm; in assay [6], 12 mm. Moreover, the zone of inhibition at 50 µM in [7] was 15.2 mm; in assay [8], 14.3 mm; in assay [9], 13.6 mm; in assay [10], 13.1 mm; in [11], 11.2 mm; in assay [12], 19.3 mm. Also, the zone of inhibition at 50 µM was 15.2 mm in assay [13], 14.2 mm in assay [14], 16.2 mm in [15] and 14.1 mm in assay [16].
In the case of `Cc1ccc(C(C)C)c(OCc2cn(CCN3C(=O)C(=O)c4cc(I)ccc43)nn2)c1`, the zone of inhibition at 50 µM in assay [1] is 11.3 mm; in [2] it was 10.3 mm; in assay [3], 12.7 mm; in assay [4] it was 14.1 mm; in assay [5] it was 13.1 mm; in assay [6], 12.1 mm. In addition, the zone of inhibition at 50 µM in [7] was 12.9 mm; in assay [8], 13.2 mm; in [9], 12.2 mm; in [10], 11.3 mm; in [11] it was 12.2 mm; in assay [12], 15.2 mm. Also, the zone of inhibition at 50 µM was found to be 11.6 mm in assay [13], 13.1 mm in assay [14], 13.4 mm in assay [15] and 10.4 mm in assay [16].
